This is an account of results in ChEMBL document CHEMBL1123422, “1-Ethyl-7-[3-[(ethylamino)methyl]-1-pyrrolidinyl]-6,8-difluoro-1,4- dihydro-4-oxo-3-quinoline-carboxylic acid. New quinolone antibacterial with potent gram-positive activity” (1986).

≈ marks a conversion by molar mass, not a printed value.

In assay [1] the test system is Escherichia coli. Nature of the assay: Compound was tested for inhibition of the gram-negative organism Escherichia coli H560. The format is functional. In a few lines: (§1)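 MICs read in standard microdilution (microtitration) format against a panel of 10 bacterial organisms; values in µg/mL.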
For assay [2], the system named is Escherichia coli. Nature of the assay: Compound was tested for inhibition of the gram-negative organism Escherichia coli vogel. The format is functional. A digest of the protocol: as §1
A further assay concerns Enterobacter cloacae. The assay can be described thus: Compound was tested for inhibition of the gram-negative organism […] HA 2646. The format is functional.
Assay [3] addresses DNA gyrase (Escherichia coli) (UniProt P0AES6+P0AES4). The assay can be described thus: Inhibition of DNA gyrase of Escherichia coli H560 cells. A digest of the protocol: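 DNA gyrase purified from Escherichia coli H560 cells. Cleavage assay: drug-gyrase-DNA complex denatured, converting closed circular DNA to linear DNA. Linear DNA resolved by gel electrophoresis and stained with ethidium bromide. Value is the minimum drug concentration (µg/mL) giving linear DNA at an intensity relative to oxolinic acid at 10 µg/mL. Aqueous drug stocks made up in 0.1 N NaOH or KOH.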

The next assay has as its system Klebsiella pneumoniae. The assay can be described thus: Compound was tested for inhibition of the gram-negative organism Klebsiella pneumoniae MGH-2. Format: functional. A digest of the protocol:
as §1

Assay [4] has as its system Mus musculus. Nature of the assay: Compound was evaluated for protective dose against the Escherichia coli vogel lethal infection following peroral administration in mouse. The format is functional. As to conditions: po, read-out: PD50. A digest of the protocol:
(§2)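 Acute lethal systemic infection in female Charles River CD-1 mice (18–22 g), challenged intraperitoneally with an estimated 100 median lethal dose in 5% hog gastric mucin. Single doses in a twofold rising series were given with the challenge, sc as aqueous solution or po by gavage in 5% gum acacia. PD50 (mg/kg) was estimated by log probit from survival of eight mice per dose.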

The test system of assay [5] is Mus musculus. The assay can be described thus: Compound was evaluated for protective dose against the Escherichia coli vogel lethal infection following sc administration in mouse. Format: functional. The following applies: read-out: PD50. In a few lines: as §2
The subject of assay [6] is Mus musculus. The assay can be described thus: Compound was evaluated for protective dose against the […] UC-76 lethal infection following po administration in mouse. Format: functional. The following applies: read-out: PD50. In a few lines:
as §2

The test system of assay [7] is Mus musculus. The assay can be described thus: Compound was evaluated for protective dose against the […] UC-76 lethal infection following sc administration in mouse. The format is functional. As to conditions: read-out: PD50. In a few lines:
as §2

The subject of a further assay is Pseudomonas aeruginosa. The assay can be described thus: Compound was tested for inhibition of the gram-negative organism Pseudomonas aeruginosa UI-18. The format is functional. A digest of the protocol: as §1
The next assay relates to Providencia rettgeri. The assay can be described thus: Compound was tested for inhibition of the gram-negative organism Providencia rettgeri H1771. The format is functional. In a few lines: as §1
The next assay relates to Enterococcus faecalis. Nature of the assay: Compound was tested for inhibition of the […] organism Streptococcus faecalis MGH-2. Format: functional. In a few lines:
as §1

A further assay concerns Streptococcus pyogenes. Nature of the assay: Compound was tested for inhibition of the […] organism Streptococcus pyogenes C203. The format is functional. A digest of the protocol:
as §1

The next assay relates to Streptococcus pneumoniae. The assay can be described thus: Compound was tested for inhibition of the […] organism Streptococcus pneumoniae SV-1. Format: functional. A digest of the protocol:
as §1

The subject of assay [8] is Staphylococcus aureus. The assay can be described thus: Compound was tested for inhibition of the […] organism […] H228. Format: functional. A digest of the protocol:
as §1

In assay [9] the test system is Staphylococcus aureus. Nature of the assay: Compound was tested for inhibition of the […] organism […] UC-76. Format: functional. In a few lines: as §1
Assay [10] deals with Mus musculus. The assay can be described thus: Compound was evaluated for protective dose against the Streptococcus pneumoniae SV-1 lethal infection following po administration. The format is functional. As to conditions: read-out: PD50. A digest of the protocol: (§3)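 Female Charles River CD-1 mice (18–22 g) were challenged intraperitoneally with an estimated 100 median lethal dose in tryptic soy broth. Single doses, in a twofold rising series, were given at the same time as challenge: subcutaneously as aqueous solution, or orally by gavage in 5% gum acacia. Survival in groups of eight mice per dose gave PD50 (mg/kg) by log probit.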

In assay [11] the test system is Mus musculus. Nature of the assay: Compound was evaluated for protective dose against Streptococcus pneumoniae SV-1 lethal infection following sc administration. Format: functional. As to conditions: read-out: PD50. A digest of the protocol:
as §3

Usually MIC stands for the smallest concentration in the dilution series that meets the test's criterion for growth inhibition. A high value points to a less susceptible organism. On to `CCn1cc(C(=O)O)c(=O)c2cc(F)c(N3CCC(CN)C3)cc21` (stereo not given), for which the MIC was found to be 0.4 µg/mL (≈ 1.2 µM) in the assay on Escherichia coli [1]; 0.8 µg/mL (≈ 2.4 µM) against Escherichia coli [2]; 1.6 µg/mL (≈ 4.8 µM) with Enterobacter cloacae; 3.1 µg/mL (≈ 9.3 µM) in the assay with Klebsiella pneumoniae; 1.6 µg/mL (≈ 4.8 µM) with Pseudomonas aeruginosa; 6.3 µg/mL (≈ 18.9 µM) with Providencia rettgeri. Also, the minimal inhibitory concentration (MIC) against Enterococcus faecalis was found to be 0.8 µg/mL (≈ 2.4 µM); against Streptococcus pyogenes, 0.2 µg/mL (≈ 0.6 µM); against Streptococcus pneumoniae, 0.2 µg/mL (≈ 0.6 µM); with Staphylococcus aureus [8] it was 1.6 µg/mL (≈ 4.8 µM); with Staphylococcus aureus [9], 0.05 µg/mL (≈ 0.15 µM). This molecule also had a Min concentration in assay [3] of 3 µg/mL. For the same molecule, the ED50 is over 100 mg/kg with Mus musculus [4], 25 mg/kg in the assay with Mus musculus [5], over 50 mg/kg in the assay on Mus musculus [6] and 6 mg/kg in the assay on Mus musculus [7].
Regarding `CCn1cc(C(=O)O)c(=O)c2cc(F)c(N3CCC(CNC)C3)cc21` (stereo not given), the MIC in the assay with Escherichia coli [1] was determined as 0.2 µg/mL (≈ 0.576 µM); against Escherichia coli [2], 0.2 µg/mL (≈ 0.576 µM); in the assay with Enterobacter cloacae it was 1.6 µg/mL (≈ 4.61 µM); with Klebsiella pneumoniae, 1.6 µg/mL (≈ 4.61 µM); against Pseudomonas aeruginosa it was 1.6 µg/mL (≈ 4.61 µM); against Providencia rettgeri, 6.3 µg/mL (≈ 18.1 µM). Also, the MIC was found to be 1.6 µg/mL (≈ 4.61 µM) in the assay with Enterococcus faecalis; 0.1 µg/mL (≈ 0.288 µM) with Streptococcus pyogenes; 0.2 µg/mL (≈ 0.576 µM) with Streptococcus pneumoniae; 0.8 µg/mL (≈ 2.3 µM) against Staphylococcus aureus [8]; 0.013 µg/mL (≈ 0.0374 µM) with Staphylococcus aureus [9]. Besides, the ED50 in the assay with Mus musculus [4] was over 100 mg/kg; with Mus musculus [5], 18 mg/kg; in the assay on Mus musculus [6], over 50 mg/kg; in the assay on Mus musculus [7], 8 mg/kg; in the assay with Mus musculus [10], over 100 mg/kg; in the assay on Mus musculus [11], over 25 mg/kg.
Consider `CCn1cc(C(=O)O)c(=O)c2cc(F)c(N3CCC(CN)C3)c(F)c21` (stereo not given), for which the MIC against Escherichia coli [1] stood at 0.1 µg/mL (≈ 0.285 µM); against Escherichia coli [2], 0.1 µg/mL (≈ 0.285 µM); in the assay with Enterobacter cloacae, 0.2 µg/mL (≈ 0.569 µM); against Klebsiella pneumoniae it was 0.4 µg/mL (≈ 1.14 µM); against Pseudomonas aeruginosa, 0.8 µg/mL (≈ 2.28 µM); in the assay on Providencia rettgeri it was 0.4 µg/mL (≈ 1.14 µM). The MIC with Enterococcus faecalis came out at 0.1 µg/mL (≈ 0.285 µM); against Streptococcus pyogenes, 0.1 µg/mL (≈ 0.285 µM); in the assay with Streptococcus pneumoniae it was 0.2 µg/mL (≈ 0.569 µM); in the assay with Staphylococcus aureus [8], 0.1 µg/mL (≈ 0.285 µM); with Staphylococcus aureus [9], 0.1 µg/mL (≈ 0.285 µM). In addition, the Min concentration in assay [3] is 0.5 µg/mL. The ED50 with Mus musculus [4] is 90 mg/kg; in the assay on Mus musculus [5] it was 1.2 mg/kg; in the assay on Mus musculus [10], 100 mg/kg; in the assay with Mus musculus [11], 5 mg/kg.
As to `CCNCC1CCN(c2cc3c(cc2F)c(=O)c(C(=O)O)cn3CC)C1` (stereo not given), the MIC with Escherichia coli [1] was 0.1 µg/mL (≈ 0.277 µM); against Escherichia coli [2], 0.1 µg/mL (≈ 0.277 µM); against Enterobacter cloacae, 0.2 µg/mL (≈ 0.553 µM); against Klebsiella pneumoniae it was 0.4 µg/mL (≈ 1.11 µM); against Pseudomonas aeruginosa it was 1.6 µg/mL (≈ 4.43 µM); in the assay on Providencia rettgeri, 1.6 µg/mL (≈ 4.43 µM). For the same molecule, the MIC against Enterococcus faecalis turned out to be 0.2 µg/mL (≈ 0.553 µM); against Streptococcus pyogenes, 0.1 µg/mL (≈ 0.277 µM); in the assay with Streptococcus pneumoniae it was 0.2 µg/mL (≈ 0.553 µM); in the assay with Staphylococcus aureus [8], 0.2 µg/mL (≈ 0.553 µM); in the assay with Staphylococcus aureus [9] it was 0.05 µg/mL (≈ 0.138 µM). Besides, the Min concentration in assay [3] was 2.5 µg/mL. Besides, the ED50 in the assay on Mus musculus [4] is over 100 mg/kg; in the assay on Mus musculus [5] it was 15 mg/kg; with Mus musculus [6] it was 35 mg/kg; in the assay on Mus musculus [7], 3 mg/kg.
For the molecule `CCn1cc(C(=O)O)c(=O)c2cc(F)c(N3CCC(CNC)C3)c(F)c21` (stereo not given), the MIC worked out at 0.2 µg/mL (≈ 0.547 µM) in the assay on Escherichia coli [1]; 0.4 µg/mL (≈ 1.09 µM) with Escherichia coli [2]; 0.4 µg/mL (≈ 1.09 µM) against Enterobacter cloacae; 0.8 µg/mL (≈ 2.19 µM) against Klebsiella pneumoniae; 1.6 µg/mL (≈ 4.38 µM) against Pseudomonas aeruginosa; 0.8 µg/mL (≈ 2.19 µM) in the assay with Providencia rettgeri. In addition, the MIC against Enterococcus faecalis stood at 0.1 µg/mL (≈ 0.274 µM); in the assay on Streptococcus pyogenes it was 0.1 µg/mL (≈ 0.274 µM); in the assay on Streptococcus pneumoniae, 0.1 µg/mL (≈ 0.274 µM); against Staphylococcus aureus [8], 0.2 µg/mL (≈ 0.547 µM); against Staphylococcus aureus [9], 0.1 µg/mL (≈ 0.274 µM). The molecule further had a Min concentration in assay [3] of 0.5 µg/mL. For the same molecule, the ED50 in the assay with Mus musculus [4] was 6.9 mg/kg; in the assay with Mus musculus [5], 1.9 mg/kg; in the assay on Mus musculus [10] it was 37 mg/kg; in the assay with Mus musculus [11] it was 11 mg/kg.
Turning to `CNn1cc(C(=O)O)c(=O)c2cc(F)c(N3CCN(C)CC3)cc21` [AMIFLOXACIN], the MIC was found to be 0.025 µg/mL (≈ 0.0748 µM) in the assay with Escherichia coli [1]; 0.1 µg/mL (≈ 0.299 µM) against Escherichia coli [2]; 0.2 µg/mL (≈ 0.598 µM) in the assay on Klebsiella pneumoniae; 0.8 µg/mL (≈ 2.39 µM) in the assay with Pseudomonas aeruginosa; 0.2 µg/mL (≈ 0.598 µM) against Providencia rettgeri; 3.1 µg/mL (≈ 9.27 µM) against Enterococcus faecalis. Moreover, the MIC against Streptococcus pyogenes was 12.5 µg/mL (≈ 37.4 µM); against Streptococcus pneumoniae it was 12.5 µg/mL (≈ 37.4 µM); against Staphylococcus aureus [8], 1.6 µg/mL (≈ 4.79 µM); against Staphylococcus aureus [9], 0.4 µg/mL (≈ 1.2 µM). For the same molecule, the ED50 is 4.5 mg/kg in the assay with Mus musculus [4], 1 mg/kg in the assay on Mus musculus [5], over 100 mg/kg in the assay on Mus musculus [10] and over 25 mg/kg in the assay on Mus musculus [11].
